Only some compounds are listed: those with a hit (about 2.1% of all), similar ones and a draw of the others.
eIF4H FP inh – inhibitors of RNA binding by human eIF4H. Q15056. eIF4H fluorescence polarization binding assay. inhibition, % at 35 µM. actives 0.94% (n = 290,000). AID 2012;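 further: calls also rest on retests at 20 µM and on dose response follow-up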
EBNA-1 inhibitor – blocks EBNA-1 binding to DNA. actives 0.34% (n = 300,000). inhibition, % at 14.8 µM. AID 1950. EBNA-1 DNA binding, fluorescence polarization; in the data active means inhibition above about 28%
PABP polyA inh – PABP-poly(A) binding inhibition; P11940; PABP-poly(A) RNA binding, fluorescence polarization; inhibition, % at 35 µM; actives 1% (n = 290,000); AID 2014;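 further: calls also rest on retests at 20 µM and on dose response follow-up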
ZTA counter – blocks Epstein-Barr virus ZTA, an EBNA-1 counter-screen | ZTA-DNA binding, fluorescence polarization | inhibition, % at 11 µM | actives 0.15% (n = 320,000) | AID 2234; in the data active means inhibition above about 33%
PABP1 MLLE inh – blocks PAM2 peptide binding to the PABP1 MLLE domain | P11940 | GST-MLLE / FITC-PAM2 fluorescence polarization | inhibition, % at 20 µM | actives 0.36% (n = 360,000) | AID 588489; in the data active means inhibition above about 35%, passing the limit was not always enough;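 further: plate controls were DMSO wells with GST-MLLE for no effect and wells lacking GST-MLLE protein for full effect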
HCV NS3 hel inh – HCV NS3 helicase inhibition. actives 0.56% (n = 290,000). inhibition, % at 10.9 µM. NS3 helicase DNA unwinding, Cy5 molecular beacon fluorescence;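 active means inhibition above the mean of all tested compounds plus 3 SD, set per campaign, cut at about 35% in these data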;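 further: 0% = DMSO wells and 100% = thioflavine S control wells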
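Measured by: Cy5 fluorescence, 0 and 60 min reads / Assay system: NS3 helicase fragment of HCV / Control set: low DMSO, high thioflavine S at 110 µM / Times: 1 h reaction at 25 °C, ATP-initiated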
Active calls of the source: *; ? = inconclusive; / = not tested or not shown; + = active, no number; ! = not confirmed by another sample. Unless noted, how the calls were made is not given here.

SMILES	eIF4H FP inh	EBNA-1 inhibitor	PABP polyA inh	ZTA counter	PABP1 MLLE inh	HCV NS3 hel inh
Cc1cc(-c2n[nH]c(=S)n2-c2ccccc2C)cs1	+	3	116	8	-6	-10
CC(OC(=O)CSc1ccc([N+](=O)[O-])cc1)C(=O)NC1CC1 (stereo not given)	/	/	/	2	42*	/
O=Cc1ccc(-c2cccs2)s1	/	/	/	/	-5	/
Cc1cc(C(=O)O)ccc1-c1ccc(/C=C2\NC(=O)N(Cc3ccccc3Cl)C2=O)o1	86	-16	-7	7	14	22
CC1(C(=O)NC(=S)N(CCC#N)c2ccccc2)CC1(Cl)Cl (stereo not given)	4	-6	19	-10	47*	5
CC(=O)N1CCN(C(=O)c2[nH]c(C(F)(F)F)nc2-c2ccccc2)CC1	/	/	/	/	23	/
Cc1ccccc1-c1nc(CN(C)C(C)c2ccon2)c(C)o1 (stereo not given)	0	6	-7	23	2	-16
Nc1nnc(CC(=O)N/N=C/c2ccc(-c3cccc(C(=O)O)c3)o2)s1	76*	10	41	-6	0	3
N#Cc1c(-c2cccc(Cl)c2)[nH]c(=S)[nH]c1=O	0	-1	4	2	53*	12
COc1ccc(CNC(=O)COC(=O)c2cc(-c3ccco3)nc3ccccc23)cc1	90*	/	44	/	/	17
OCCN(Cc1ccccc1)Cc1cccc(Cl)c1Cl	-4	10	10	1	0	-4
CCOC(=O)C(C)N1C(=O)S/C(=C\c2ccc(-c3ccccc3C(=O)O)o2)C1=O (stereo not given)	101*	27	72*	27	-6	28
COc1cc(/C=C2/CC/C(=C/c3ccc(O)c(OC)c3)C2=O)ccc1O	17	-1	7	-10	-148	20
CCN1C(=O)[C@@H]2[C@@H](c3ccc(-c4ccc(C(C)=O)cc4)cc3)N3CCC[C@@]3(C(=O)OC)[C@@H]2C1=O	/	-7	/	-2	10	/
O=C(CN1C(=O)NC2(CCCC2)C1=O)OCc1ccc(F)cc1	/	6	/	6	2	/
COc1ccc(/C=C2\Oc3cc(OCC(=O)N4CCC[C@H]4CO)ccc3C2=O)c(OC)c1	73	-8	17*	-2	-42	-16
Cc1ccc2nc(-c3ccc(NC(=O)CCN4C(=O)c5ccccc5C4=O)cc3)sc2c1	-9	-14	-10	-8	-10	-3
COc1ccc(CC(=O)OCn2nnc3ccccc3c2=O)cc1OC	92*	6	88*	13	10	14
Cc1c(NC(=S)NC(=O)c2ccc(COc3ccccc3)cc2)cccc1C(=O)O	8	3	14	6	39*	3
O=C(Nc1cccc(Oc2ccc(C(=O)O)c(C(=O)O)c2)c1)c1ccc(-c2ccccc2)cc1	66*	5	13	6	3	24
Cc1ccnc(NS(=O)(=O)c2ccc(NC(=O)c3cc(-c4ccccc4)nc4ccccc34)cc2)n1	-7	7	2	7	-6	5
O=C(NNC(=O)C1C2CCC(C2)C1C(=O)O)c1ccc(Br)o1 (stereo not given)	-2	2	59*	4	/	2
NC(=O)C1CCN(C(=O)CN2CCCc3ccccc32)CC1	78*	13	66*	10	33	3
COc1ccc(/C=C2\N=C(c3ccc(C)cc3)OC2=O)cc1	-11	4	6	-4	-5	26
CC(C)=CCc1c(O)cc2oc3c(CC=C(C)C)c(O)c(O)c(CC=C(C)C)c3c(=O)c2c1O	58*	-4	21	-14	-47	/
SMILES	eIF4H FP inh	EBNA-1 inhibitor	PABP polyA inh	ZTA counter	PABP1 MLLE inh	HCV NS3 hel inh
COc1ccc(C2=CC(c3sccc3C)n3nnnc3N2)cc1 (stereo not given)	-3	11	4	-13	33	-9
CCOc1ccc(N(CC(=O)NC(C)CC)S(C)(=O)=O)cc1 (stereo not given)	-2	0	0	18	14	4
N=C1S/C(=C\c2ccco2)C(=O)N1c1nccs1	95*	2	3.2*	0	7	24
Cn1c(SCC(=O)N2CCCC2)nc2ccccc21	+	3	87	-1	-6	-11
O=S(=O)(Nc1ccc(-c2ccc3nncn3n2)cc1)c1cccc(F)c1	/	-6	/	1	2	/
CC(C)OC(=O)c1cc(NC(=O)C2C3C=CC(O3)C2C(=O)O)cc(C(=O)OC(C)C)c1 (stereo not given)	-5	5	-8	-1	16	13
CNc1ncc(C(=O)c2ccc(F)cc2)s1	-3	-15	-8	5	5	-5

Compound activity: PubChem, several laboratories
